31 compounds from ChEMBL document CHEMBL2169737, “Catechol pyrazolinones as trypanocidals: fragment-based design, synthesis, and pharmacological evaluation of nanomolar inhibitors of trypanosomal phosphodiesterase B1” (J Med Chem, 2012) can be followed below.

The source made the active and inactive calls. No cut-off for these calls is given here.

In general, IC50 refers to the concentration needed to halve the response being measured. By CC50 is commonly meant the concentration giving 50% cytotoxicity. High values mean lower toxicity to the cells, low ones greater toxicity to the cells.

The target of data set [1] is T1, Class 1 phosphodiesterase PDEB1 (Trypanosoma brucei, UniProt Q8WQX9).
T1 sequence (Q8WQX9 whole entry): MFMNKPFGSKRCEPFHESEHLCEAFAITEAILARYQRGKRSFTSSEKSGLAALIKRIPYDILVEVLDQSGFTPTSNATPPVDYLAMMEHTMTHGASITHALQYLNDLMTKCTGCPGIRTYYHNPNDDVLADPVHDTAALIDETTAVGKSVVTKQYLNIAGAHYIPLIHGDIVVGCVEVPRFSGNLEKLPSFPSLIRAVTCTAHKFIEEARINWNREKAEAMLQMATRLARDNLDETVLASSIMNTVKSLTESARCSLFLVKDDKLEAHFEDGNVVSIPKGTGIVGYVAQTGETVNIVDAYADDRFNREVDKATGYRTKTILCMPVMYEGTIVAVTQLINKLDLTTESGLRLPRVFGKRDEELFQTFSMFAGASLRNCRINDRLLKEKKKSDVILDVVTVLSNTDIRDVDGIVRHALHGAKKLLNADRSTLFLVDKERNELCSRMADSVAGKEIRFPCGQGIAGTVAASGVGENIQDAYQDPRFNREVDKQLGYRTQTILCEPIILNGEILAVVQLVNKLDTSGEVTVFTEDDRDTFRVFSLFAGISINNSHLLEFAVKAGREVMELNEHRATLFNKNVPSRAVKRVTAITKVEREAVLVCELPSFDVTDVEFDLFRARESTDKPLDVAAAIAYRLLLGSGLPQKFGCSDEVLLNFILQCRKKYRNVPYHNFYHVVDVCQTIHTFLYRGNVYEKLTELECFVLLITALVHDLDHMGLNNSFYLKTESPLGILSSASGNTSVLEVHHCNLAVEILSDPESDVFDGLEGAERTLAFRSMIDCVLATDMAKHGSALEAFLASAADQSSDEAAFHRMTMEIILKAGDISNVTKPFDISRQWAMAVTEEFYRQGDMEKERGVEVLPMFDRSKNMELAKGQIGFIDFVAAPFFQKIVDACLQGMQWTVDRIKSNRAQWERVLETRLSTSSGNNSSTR
The data set is described as follows: Inhibition of Trypanosoma brucei recombinant TbrPDEB1 expressed in Sf21 insect cells assessed as reduction of [3H]-cAMP hydrolysis by scintillation proximity assay. An outline of the steps:
(§1)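 Full-length PDEs used as supernatants of sonicated overexpressing cells: Sf21 for TbrPDEB1 and hPDE4A1/4B1/4C1/4D3, yeast for TbrPDEB2. Inhibition of ³H-cAMP hydrolysis measured by scintillation proximity assay with 0.5 μM cAMP substrate, in at least duplicates. Enzyme adjusted for <20% substrate consumption; blanks used denatured protein. IC50 obtained by nonlinear regression of dose-response curves.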
(SPA uses beads or plates that emit light when radiolabelled molecules are held near them.)

Data set [2] is described as follows: Cytotoxicity against human MRC5 cells after 72 hrs by resazurin assay. In kind it is cell-based.
The test system of data set [3] is Trypanosoma brucei brucei. The data set is described as follows: microbe, parasite or virus in culture. The settings on record: Squib-427, 72 h.
Data set [4] relates to Trypanosoma brucei brucei. The data set is described as follows: Induction of morphological changes in wild type blood form of Trypanosoma brucei brucei assessed as multiple nuclei and kinetoplasts formation after 12 hrs by microscopic analysis. In kind it is functional, organism-based. An outline of the steps: (§2)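 Bloodstream T. b. brucei trypomastigotes at 1x10^6/mL incubated 12 h with 1, 5 or 10 μM compound or vehicle. Cells washed in saline, spread on slides, fixed 15 min in 2% formaldehyde, stained 30 min with Syto-9 (250 nM) and Nile Red. More than 300 cells per sample scored manually by microscopy as 1N1K, 1N2K, 2N1K or >2N2K.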

Data set [5] concerns Trypanosoma brucei brucei. The data set is described as follows: Antitrypanosomal activity against wild type blood form of Trypanosoma brucei brucei assessed as parasite lysis at 10 uM after 48 hrs. The class given is functional, organism-based.
Data set [6] relates to Trypanosoma brucei brucei. The data set is described as follows: Induction of morphological changes in wild type blood form of Trypanosoma brucei brucei assessed as multiple nuclei and kinetoplasts formation at 10 uM after 12 hrs by microscopic analysis. The class given is functional, organism-based. An outline of the steps: as §2
A further data set relates to Trypanosoma brucei. The data set is described as follows: Increase in intracellular cAMP level in Trypanosoma brucei 427 expressing cAMP-FRET sensor by FRET assay. In kind it is functional, organism-based. An outline of the steps:
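Procyclic T. brucei 427 stably expressing an EPAC1-based cAMP FRET sensor (EP procyclin locus, neomycin selection), grown in SDM79 with 5% FCS. Log-phase cells washed in HBSS and used at 5-6 x 10^7/mL. Drug dilutions in DMSO (1 µL/well) mixed with HBSS, then cell suspension added at 27 °C.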

Data set [7] deals with Trypanosoma brucei rhodesiense. The data set is described as follows: Antitrypanosomal activity against trypomastigotes of Trypanosoma brucei rhodesiense STIB-900 after 72 hrs by fluorescence assay. Particulars: STIB-900, 72 h.
Another data set concerns Trypanosoma cruzi. The data set is described as follows: Antitrypanosomal activity against trypomastigotes of Trypanosoma cruzi after 72 hrs by fluorescence assay.
Data set [8] in a line: Inhibition of Trypanosoma brucei recombinant TbrPDEB2 expressed in yeast assessed as reduction of [3H]-cAMP hydrolysis by scintillation proximity assay. The gist of the method:
as §1

Data set [9] concerns Trypanosoma brucei brucei. The data set is described as follows: Antitrypanosomal activity against Trypanosoma brucei brucei. In kind it is functional, organism-based. The gist of the method: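 Bloodstream trypomastigotes (T. b. brucei Squib-427, suramin-sensitive, or T. b. rhodesiense STIB-900) grown at 37 °C, 5% CO2 in Hirumi-9 with 10% FCS. 1.5×10^4 parasites/well added to 2- or 4-fold serially diluted compounds (DMSO stock, water intermediate dilution, final DMSO <1%). After 72 h, resazurin added for 24 h at 37 °C. Fluorescence read at ex 530/em 590 nm.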

Take `COc1ccc(C2=NNC(=O)C2(C)C)cc1OCc1ccccc1`: the IC50 in data set [1] is 6300 nM.

As for `COc1ccc(C2=NN(C(C)C)C(=O)C2(C)C)cc1O`, the IC50 in [1] is more than 10000 nM. In turn, `COc1ccc(C2=NN(C3CCCCCC3)C(=O)C2(C)C)cc1Cl` returned a CC50 at 72 h in data set [2] of 32000 nM. The values for the IC50 in data set [1] and in [3] were 2000 nM and 10000 nM, respectively. `COc1ccc(C2=NN(C3CCCCCC3)C(=O)C2(C)C)cc1OC1CCCC1`: the IC50 in data set [1] worked out at 410 nM. In data set [2], `COc1ccc(COc2cc(C3=NN(C4CCCCCC4)C(=O)C3(C)C)ccc2OC)cc1` had a 50% cytotoxic concentration (CC50) at 72 h of more than 64000 nM. The IC50 in data set [1] is 790 nM; in data set [3], 10000 nM. Take `COc1ccc(C2=NN(C(C)C)C(=O)C2(C)C)cc1OCc1ccc(C#N)cc1`: the IC50 in data set [1] stood at 2000 nM. As for `COc1ccc(CCOc2cc(C3=NN(C4CCCCCC4)C(=O)C3(C)C)ccc2OC)cc1`, the IC50 in [1] worked out at 630 nM. In turn, `COc1ccc(C2=NN(C3CCCCCC3)C(=O)C2(C)C)cc1OCc1ccccc1` returned a CC50 at 72 h in [2] of more than 64000 nM. Further, the half-inhibitory concentration (IC50) in data set [1] was 500 nM; in data set [3] it was 6300 nM.

Turning to `COc1ccc(C2=NN(C(C)C)C(=O)C2(C)C)cc1Cl`, the half-maximal inhibitory concentration (IC50) in [1] is more than 10000 nM. Same read-out and setting: then `COc1ccc(C2=NN(C)C(=O)C2(C)C)cc1OCc1ccccc1`, with 10000 nM; and `COc1ccc(CCOc2cc(C3=NN(C(C)C)C(=O)C3(C)C)ccc2OC)cc1`, with 830 nM.

With `COc1ccc(C2=NN(C3CCCCCC3)C(=O)C2(C)C)cc1OCCCCOc1ccc(-c2nn[nH]n2)cc1`, the Activity result (in data set [4]; in the data set with Trypanosoma brucei) was “Dose-dependent effect” in each case. The inhibition result in data set [5] was “Active”. Further, the result in data set [6] was Active. The half-maximal inhibitory concentration (IC50) in data set [7] is 60 nM; with Trypanosoma cruzi it was 7600 nM; in data set [8] it was 72 nM; in data set [3], 520 nM. For `COc1ccc(C2=NN(C(C)C)C(=O)C2(C)C)cc1OCCCCOc1ccc(C#N)cc1`, in data set [1], the half-maximal inhibitory concentration (IC50) worked out at 5000 nM.

With `COc1ccc(C2=NN(C(C)C)C(=O)C2(C)C)cc1Br`, in [1], the IC50 was more than 10000 nM.

Turning to `COc1ccc(C2=NNC(=O)C2(C)C)cc1Br`, the CC50 at 72 h in [2] is more than 64000 nM. Besides, the half-inhibitory concentration (IC50) in [1] is more than 10000 nM; in [3], more than 64000 nM. Compound `COc1ccc(COc2cc(C3=NN(C(C)C)C(=O)C3(C)C)ccc2OC)cc1` gave a CC50 at 72 h in data set [2] of more than 64000 nM. Moreover, the figures for the concentration for half-maximal inhibition (IC50) in [1] and in data set [3] were 2000 nM and 32000 nM, respectively. For the compound `COc1ccc(C2=NN(C3CCCCCC3)C(=O)C2(C)C)cc1OCCCCOc1ccc(C#N)cc1`, in data set [1], the half-maximal inhibitory concentration (IC50) turned out to be 160 nM. Take `COc1ccc(C2CNC(=O)C2)cc1OC1CCCC1` (stereo not given) [ROLIPRAM]: the half-maximal inhibitory concentration (IC50) in data set [1] was more than 100000 nM.

Take `COc1ccc(C2=NN(C3CCCCCC3)C(=O)C2(C)C)cc1Br`: in data set [1], the IC50 was 2500 nM. For the compound `COc1ccc(C2=NN(C3CCCCCC3)C(=O)C2(C)C)cc1OCc1ccc(C#N)cc1`, the IC50 in [1] stood at 1000 nM. Turning to `COc1ccc(C2=NN(C3CCCCCC3)C(=O)C2(C)C)cc1OCc1cccc2ccccc12`, the IC50 in [1] was found to be 250 nM. Consider `COc1ccc(C2=NN(C3CCCCCC3)C(=O)C2(C)C)cc1OCc1cc(C)on1`, for which the 50% inhibitory concentration (IC50) in data set [1] was determined as 630 nM. Regarding `COc1ccc(C2=NN(C(C)C)C(=O)C2(C)C)cc1OCc1ccccn1`, in data set [1], the IC50 is 2500 nM. As to `COc1ccc(C2=NN(C3CCCCCC3)C(=O)C2(C)C)cc1O`, the IC50 in [1] was more than 10000 nM. On to `COc1ccc(C2=NN(C(C)C)C(=O)C2(C)C)cc1OCc1ccccc1`, for which the IC50 in [1] came to 1000 nM.

In the case of `COc1ccc(C2=NN(C3CCCCCC3)C(=O)C2(C)C)cc1OCc1ccccn1`, the IC50 in data set [1] came to 500 nM. Regarding `COc1ccc(C2=NNC(=O)C2(C)C)cc1Cl`, the half-maximal inhibitory concentration (IC50) in data set [1] is more than 10000 nM. For `COc1ccc(C2=NN(C(C)C)C(=O)C2(C)C)cc1OCc1cc(C)on1`, the CC50 at 72 h in data set [2] was more than 64000 nM. Further, the IC50 is 5000 nM in data set [1] and 33000 nM in [3]. As for `COc1ccc(C2=NNC(=O)C2(C)C)cc1OC1CCCC1`, in data set [1], the concentration for half-maximal inhibition (IC50) is 12000 nM. Consider `COc1ccc(C2=NN(C(C)C)C(=O)C2(C)C)cc1OCc1cccc2ccccc12`, for which the 50% inhibitory concentration (IC50) in data set [1] came to 790 nM. With `COc1ccc(C2=NN(C3CCCCCC3)C(=O)C3CC=CCC23)cc1OCCCCOc1ccc(-c2nn[nH]n2)cc1` (stereo not given), the concentration for half-maximal inhibition (IC50) in data set [9] turned out to be 80 nM.
